Assay results taken from ChEMBL document CHEMBL1132613 (J Med Chem, 1999).

What was measured:
[1] = target: T1, 5-hydroxytryptamine receptor 1A (Rattus norvegicus, UniProt P19327); test: Compound was tested for the displacement of [3H]-8-OH- DPAT from rat brain 5-hydroxytryptamine 1A receptor
T1 sequence (P19327 whole entry): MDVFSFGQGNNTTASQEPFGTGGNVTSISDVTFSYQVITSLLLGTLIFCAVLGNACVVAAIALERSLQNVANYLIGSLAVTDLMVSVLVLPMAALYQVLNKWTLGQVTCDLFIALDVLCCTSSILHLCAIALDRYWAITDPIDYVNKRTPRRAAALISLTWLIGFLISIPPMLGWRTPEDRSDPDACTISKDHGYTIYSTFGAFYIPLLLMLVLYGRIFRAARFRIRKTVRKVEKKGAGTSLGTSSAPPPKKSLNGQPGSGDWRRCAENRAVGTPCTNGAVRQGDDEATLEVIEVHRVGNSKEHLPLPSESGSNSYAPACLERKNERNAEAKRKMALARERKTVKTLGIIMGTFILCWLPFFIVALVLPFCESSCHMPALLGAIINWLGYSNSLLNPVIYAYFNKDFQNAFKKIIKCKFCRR
Summary of the method: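 Pooled rat hippocampal membranes were preincubated at 37 °C. Buffer was 50 mM Tris HCl pH 7.4 with 0.5 mM Na2EDTA, 10 mM MgCl2, 0.1% Na ascorbate and pargyline. 200–400 μg protein was incubated with [3H]-8-OH-DPAT for 15 min at 37 °C, then GF/C filtered and scintillation counted. Nonspecific binding was defined with 10 μM 5-HT. Triplicate tubes.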

Rattus norvegicus [2] = test: Drug Discrimination in […] trained rats at 0.5 mg/kg dose; assay type: functional
Summary of the method: (§1)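 Male Sprague–Dawley rats (200–220 g) in a two-lever, FR50 food-reinforced task. Rats were trained to discriminate saline from LSD tartrate (0.08 mg/kg), DOI HCl (0.4 mg/kg) or LY293284 (0.025 mg/kg) in 15-min sessions. %SDL is the share of rats making over 80% of presses on the drug lever. %D is the share failing to make 50 presses within 15 min. ED50 by Litchfield–Wilcoxon log-probit.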

Rattus norvegicus [3] = test: Drug Discrimination in […] trained rats at 1.0 mg/kg dose; assay type: functional; summary of the method: as §1
Rattus norvegicus [4] = test: Drug Discrimination in […] trained rats at 2.0 mg/kg dose; assay type: functional; summary of the method: as §1
Rattus norvegicus [5] = test: Drug Discrimination in […] trained rats at 4.0 mg/kg dose; assay type: functional; summary of the method: as §1
Rattus norvegicus [6] = test: Drug Discrimination in […] trained rats at 8.0 mg/kg dose; assay type: functional; summary of the method: as §1
Rattus norvegicus [7] = test: Percentage of animals failing to emit 50 lever presses within 15 min in rats at 2.0 mg/kg dose; assay type: functional
Summary of the method: (§2)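 Two-lever drug discrimination in male Sprague–Dawley rats (200–220 g at start), trained against saline on LSD tartrate (0.08 mg/kg), DOI HCl (0.4 mg/kg) or LY293284 (0.025 mg/kg). FR50 food-pellet reinforcement, levers counterbalanced, 15-min sessions at 22–24 °C. %D is the share of tested rats not completing 50 lever presses within 15 min.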

Rattus norvegicus [8] = test: Percentage of animals failing to emit 50 lever presses within 15 min in rats at 4.0 mg/kg dose; assay type: functional; summary of the method: as §2
Rattus norvegicus [9] = test: Percentage of animals failing to emit 50 lever presses within 15 min in rats at 8.0 mg/kg dose; assay type: functional; summary of the method: as §2
Rattus norvegicus [10] = test: Percentage of animals failing to emit 50 lever presses within 15 min in rats at 1.0 mg/kg dose; assay type: functional; summary of the method: as §2
Rattus norvegicus [11] = test: Percentage of animals emitting >80% of lever presses in rats at 1.0 mg/kg dose; assay type: functional; summary of the method: as §1
Rattus norvegicus [12] = test: Percentage of animals emitting >80% of lever presses in rats at 2.0 mg/kg dose; assay type: functional; summary of the method: as §1
Rattus norvegicus [13] = test: Percentage of animals emitting >80% of lever presses in rats at 4.0 mg/kg dose; assay type: functional; summary of the method: as §1
Rattus norvegicus [14] = test: Percentage of animals emitting >80% of lever presses in rats at 8.0 mg/kg dose; assay type: functional; summary of the method: as §1
[15] = target: 5-hydroxytryptamine receptor 2A (Homo sapiens, UniProt P28223)
Sequence of 5-hydroxytryptamine receptor 2A (P28223 whole entry): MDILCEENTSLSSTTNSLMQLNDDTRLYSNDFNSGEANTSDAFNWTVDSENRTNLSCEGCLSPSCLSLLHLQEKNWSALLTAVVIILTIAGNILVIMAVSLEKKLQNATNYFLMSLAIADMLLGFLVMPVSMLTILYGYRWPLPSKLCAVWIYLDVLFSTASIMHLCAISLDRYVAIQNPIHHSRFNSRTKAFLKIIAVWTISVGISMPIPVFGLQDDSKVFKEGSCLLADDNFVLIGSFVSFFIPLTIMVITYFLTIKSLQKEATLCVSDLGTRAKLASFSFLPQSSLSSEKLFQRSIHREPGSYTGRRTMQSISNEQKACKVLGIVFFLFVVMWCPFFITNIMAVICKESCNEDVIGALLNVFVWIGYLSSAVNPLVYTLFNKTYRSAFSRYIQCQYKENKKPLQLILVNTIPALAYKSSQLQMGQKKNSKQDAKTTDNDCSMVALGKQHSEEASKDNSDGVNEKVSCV

In the case of `CN(C)CCc1c[nH]c2ccccc12`, the Ki [1] is reported as 259 nM, the D (Rattus norvegicus [2]) is reported as 0% and the SDL (Rattus norvegicus [2]) is reported as 0%. The D (Rattus norvegicus [3]) was 11%, the SDL (Rattus norvegicus [3]) was 20% and the D (Rattus norvegicus [4]) was 20%. It also gave an SDL (Rattus norvegicus [4]) of 37.5%, a D (Rattus norvegicus [5]) of 20% and an SDL (Rattus norvegicus [5]) of 62.5%. For the same molecule, the D (Rattus norvegicus [6]) was 80%, the SDL (Rattus norvegicus [6]) was 100% and the D (Rattus norvegicus [7]) was 18%. The D (Rattus norvegicus [8]) was 23%, the D (Rattus norvegicus [9]) was 37% and the D (Rattus norvegicus [10]) was 0%. It also gave an SDL (Rattus norvegicus [11]) of 37%, an SDL (Rattus norvegicus [12]) of 22% and an SDL (Rattus norvegicus [13]) of 40%. For the same molecule, the SDL (Rattus norvegicus [14]) was 83% and the Ki [15] was 65 nM.
